Holding throughout (format): functional
For assay [1], the system named is Escherichia coli. Put plainly: Antibacterial activity against Escherichia coli after 24 hrs by broth microdilution method. Summed up:
(§1)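 CLSI broth microdilution in cation-adjusted Mueller-Hinton II broth, final inoculum about 5 × 10^5 CFU/ml for most strains; streptococci supplemented with 2–5% lysed horse blood, H. influenzae in Haemophilus test medium. Aerobic incubation at 35–37°C for 24 h; MIC = lowest concentration with no visible growth.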

For assay [2], the system named is Enterobacter sp. Kind of assay: Antibacterial activity against Enterobacter sp. Summed up:
(§2)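 Aerobic isolates run by CLSI broth microdilution in cation-adjusted Mueller-Hinton II broth (streptococci plus 2–5% lysed horse blood), about 5 × 10^5 CFU/ml final; 24 h at 35–37°C aerobically; MIC read as lowest concentration without visible growth.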

Assay [3] relates to Moraxella catarrhalis. Put plainly: Antibacterial activity against Moraxella catarrhalis after 24 hrs by broth microdilution method. In outline:
as §1
For orientation: Dilution methods test growth across graded concentrations, often in twofold steps.

Assay [4] deals with Acinetobacter baumannii. Kind of assay: Antibacterial activity against Acinetobacter baumannii after 24 hrs by broth microdilution method. In outline: as §1
Assay [5] relates to Haemophilus influenzae. Kind of assay: Antibacterial activity against Haemophilus influenzae after 24 hrs by broth microdilution method. In outline: as §1
Assay [6] concerns Pseudomonas aeruginosa. Kind of assay: Antibacterial activity against Pseudomonas aeruginosa after 24 hrs by broth microdilution method. In outline: as §1
In assay [7] the test system is Klebsiella pneumoniae. Put plainly: Antibacterial activity against Klebsiella pneumoniae. Summed up: as §2
Assay [8] deals with Enterococcus faecalis. Kind of assay: Antibacterial activity against Enterococcus faecalis. In outline:
as §2

Assay [9] concerns Staphylococcus aureus. Put plainly: Antibacterial activity against methicillin-resistant Staphylococcus aureus after 24 hrs by broth microdilution method. In outline:
(§3)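 Broth microdilution per CLSI in cation-adjusted Mueller-Hinton II broth, final inoculum approximately 5 × 10^5 CFU/ml. Plates were incubated aerobically at 35 to 37°C for 24 h. MIC was the lowest concentration giving no visible growth. Reserpine, where used, was at a final concentration of 20 μg/ml.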

Assay [10] concerns Legionella pneumophila. Put plainly: Antibacterial activity against Legionella pneumophila after 24 hrs by broth microdilution method.
Assay [11] relates to Neisseria gonorrhoeae. Put plainly: Antibacterial activity against Neisseria gonorrhoeae after 24 hrs by broth microdilution method. Summed up:
as §1

Assay [12] has as its system Streptococcus pyogenes. Kind of assay: Antibacterial activity against Streptococcus pyogenes. In outline:
as §2

The subject of assay [13] is Streptococcus viridans. Kind of assay: Antibacterial activity against Streptococcus viridans after 24 hrs by broth microdilution method. In outline: as §1
The test system of assay [14] is Streptococcus pneumoniae. Put plainly: Antibacterial activity against Streptococcus pneumoniae by agar dilution method. On the technique in general: In agar dilution, organisms are placed on agar that contains the substance at set levels.
The test system of assay [15] is Mycoplasmoides pneumoniae. Kind of assay: Antibacterial activity against Mycoplasma pneumoniae after 24 hrs by broth microdilution method.
The subject of assay [16] is Neisseria meningitidis. Put plainly: Antibacterial activity against Neisseria meningitidis after 24 hrs by broth microdilution method. Summed up: as §1
The test system of assay [17] is Staphylococcus aureus. Kind of assay: Antibacterial activity against methicillin-susceptible Staphylococcus aureus after 24 hrs by broth microdilution method. Summed up:
as §3

The test system of assay [18] is Enterococcus faecium. Kind of assay: Antibacterial activity against Enterococcus faecium. Summed up: as §2
The subject of assay [19] is Clostridioides difficile. Kind of assay: Antibacterial activity against Clostridium difficile by agar dilution method. In outline:
(§4)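 Anaerobes by CLSI agar dilution on brucella agar with hemin, vitamin K and 5% laked sheep blood; inoculum from 24-h enriched blood agar colonies resuspended in brucella broth to 0.5 McFarland. Plates incubated anaerobically at 35–37°C for 48 h.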

Assay [20] relates to Bacteroides fragilis. Kind of assay: Antibacterial activity against Bacteroides fragilis by agar dilution method. Summed up:
as §4

For assay [21], the system named is Peptostreptococcus sp. Put plainly: Antibacterial activity against Peptostreptococcus sp. by agar dilution method. In outline:
as §4

Assay [22] concerns Cutibacterium acnes. Kind of assay: Antibacterial activity against Propionibacterium acnes. Summed up:
as §4

In brackets after ≈: the same amount, converted by molar mass.

Turning to `CC1(C)S[C@@H]2[C@H](NC(=O)[C@H](N)c3ccccc3)C(=O)N2[C@H]1C(=O)O` [AMPICILLIN], the MIC50 in assay [1] was 4 µg/mL (≈ 11.4 µM); in assay [2], greater than 32 µg/mL; in assay [3], 4 µg/mL (≈ 11.4 µM); in assay [4], 16 µg/mL (≈ 45.8 µM); in assay [5] it was greater than 16 µg/mL; in [6], greater than 32 µg/mL. In assay [7], the MIC50 is greater than 32 µg/mL. In addition, the MIC90 in [1] was greater than 32 µg/mL; in assay [2], greater than 32 µg/mL; in assay [3], 8 µg/mL (≈ 22.9 µM); in [4], greater than 32 µg/mL; in assay [5], greater than 16 µg/mL; in assay [6] it was greater than 32 µg/mL. Further, the MIC90 in assay [7] was greater than 32 µg/mL.

Take `CC[C@H]1OC(=O)[C@H](C)[C@@H](O[C@H]2C[C@@](C)(OC)[C@@H](O)[C@H](C)O2)[C@H](C)[C@@H](O[C@@H]2O[C@H](C)C[C@H](N(C)C)[C@H]2O)[C@](C)(O)C[C@@H](C)CN(C)[C@H](C)[C@@H](O)[C@]1(C)O` [AZITHROMYCIN]: the MIC50 in [8] was 4 µg/mL (≈ 5.34 µM); in [9], greater than 8 µg/mL; in assay [3], 0.015 µg/mL (≈ 0.02 µM); in [11], 0.06 µg/mL (≈ 0.0801 µM); in [12] it was 0.12 µg/mL (≈ 0.16 µM); in assay [13], 1 µg/mL (≈ 1.34 µM). Further, the MIC50 in assay [14] was 4 µg/mL (≈ 5.34 µM); in assay [16] it was 0.5 µg/mL (≈ 0.668 µM); in assay [17], 1 µg/mL (≈ 1.34 µM); in [18], greater than 16 µg/mL; in assay [5], 0.5 µg/mL (≈ 0.668 µM). Further, the MIC90 is greater than 16 µg/mL in assay [8]; 0.03 µg/mL (≈ 0.0401 µM) in assay [3]; 0.12 µg/mL (≈ 0.16 µM) in [11]; greater than 8 µg/mL in assay [12]; 4 µg/mL (≈ 5.34 µM) in assay [13]; greater than 8 µg/mL in assay [14]. Also, the MIC90 in assay [16] was 1 µg/mL (≈ 1.34 µM); in [17], greater than 8 µg/mL; in assay [18], greater than 16 µg/mL; in assay [5], 2 µg/mL (≈ 2.67 µM). The figures for the MIC in assay [10] and in [15] were 0.12 µg/mL (≈ 0.16 µM) and no more than 0.004 µg/mL, respectively.

On to `CO/N=C(\C(=O)N[C@@H]1C(=O)N2C(C(=O)[O-])=C(C[N+]3(C)CCCC3)CS[C@H]12)c1csc(N)n1` [CEFEPIME], for which the MIC50 in assay [2] was 0.06 µg/mL (≈ 0.125 µM); in assay [4] it was 2 µg/mL (≈ 4.16 µM); in assay [7], 0.5 µg/mL (≈ 1.04 µM). In addition, the MIC90 was 4 µg/mL (≈ 8.32 µM) in assay [2], 32 µg/mL (≈ 66.6 µM) in [4] and 32 µg/mL (≈ 66.6 µM) in assay [7].

For `CC(C)(O/N=C(\C(=O)N[C@@H]1C(=O)N2C(C(=O)[O-])=C(C[n+]3ccccc3)CS[C@H]12)c1csc(N)n1)C(=O)O` [CEFTAZIDIME], the MIC50 in [1] is 0.25 µg/mL (≈ 0.457 µM); in assay [2], 0.5 µg/mL (≈ 0.915 µM); in [4], 4 µg/mL (≈ 7.32 µM); in assay [6] it was 2 µg/mL (≈ 3.66 µM); in assay [7], 32 µg/mL (≈ 58.5 µM). For the same molecule, the MIC90 in assay [1] was 0.5 µg/mL (≈ 0.915 µM); in assay [2], greater than 32 µg/mL; in [4], greater than 32 µg/mL; in assay [6] it was 32 µg/mL (≈ 58.5 µM); in assay [7], greater than 32 µg/mL.

With `CO/N=C(\C(=O)N[C@@H]1C(=O)N2C(C(=O)O)=C(CSc3nc(=O)c(O)nn3C)CS[C@H]12)c1csc(N)n1` [CEFTRIAXONE], the MIC50 is 0.06 µg/mL (≈ 0.108 µM) in assay [1]; 0.12 µg/mL (≈ 0.216 µM) in assay [2]; 0.5 µg/mL (≈ 0.902 µM) in [3]; 0.004 µg/mL (≈ 0.00721 µM) in [11]; 0.03 µg/mL (≈ 0.0541 µM) in assay [12]; 8 µg/mL (≈ 14.4 µM) in assay [4]. Also, the MIC50 in [13] is 0.12 µg/mL (≈ 0.216 µM); in [14], 0.12 µg/mL (≈ 0.216 µM); in assay [5], less than 0.008 µg/mL; in assay [6], 64 µg/mL (≈ 115 µM); in [7] it was 16 µg/mL (≈ 28.9 µM). Besides, the MIC90 in assay [1] was 0.06 µg/mL (≈ 0.108 µM); in [2], greater than 64 µg/mL; in assay [3], 1 µg/mL (≈ 1.8 µM); in [11], 0.03 µg/mL (≈ 0.0541 µM); in assay [12], 0.03 µg/mL (≈ 0.0541 µM); in assay [4] it was greater than 64 µg/mL. The MIC90 in assay [13] is 1 µg/mL (≈ 1.8 µM); in assay [14] it was greater than 2 µg/mL; in assay [5], 0.015 µg/mL (≈ 0.027 µM); in assay [6], greater than 64 µg/mL; in assay [7], 32 µg/mL (≈ 57.7 µM).

Regarding `CCC[C@@H]1C[C@@H](C(=O)N[C@@H]([C@H]2O[C@H](SC)[C@H](O)[C@@H](O)[C@H]2O)[C@H](C)Cl)N(C)C1` [CLINDAMYCIN], the MIC50 in assay [19] was determined as 2 µg/mL (≈ 4.71 µM); in assay [20] it was 1 µg/mL (≈ 2.35 µM); in assay [21], 0.25 µg/mL (≈ 0.588 µM); in assay [22], 0.06 µg/mL (≈ 0.141 µM). The MIC90 in assay [19] is greater than 32 µg/mL; in assay [20] it was 4 µg/mL (≈ 9.41 µM); in assay [21], 1 µg/mL (≈ 2.35 µM); in assay [22], 0.06 µg/mL (≈ 0.141 µM).

Regarding `C[C@H]1c2cccc(O)c2C(=O)C2=C(O)[C@]3(O)C(=O)C(C(N)=O)=C(O)[C@@H](N(C)C)[C@@H]3[C@@H](O)[C@@H]21.O` [DOXYCYCLINE], the MIC (commonly the least concentration at which growth counts as inhibited) in [10] worked out at 1 µg/mL; in [15], 0.25 µg/mL.

The record behind these values is ChEMBL document CHEMBL1147099, “In vitro and in vivo antibacterial activities of heteroaryl isothiazolones against resistant gram-positive pathogens” (Antimicrob Agents Chemother, 2007).
